From ChEMBL document CHEMBL4041463, “Pyrazolo[1,5-a]pyridine-3-carboxamide hybrids: Design, synthesis and evaluation of anti-tubercular activity” (Eur J Med Chem, 2017)
In brackets after ≈: the same amount, converted by molar mass.

Legend:
Assay type in all cases: functional
[1] = system: Mycobacterium tuberculosis; test: Antitubercular activity against rifampicin resistant Mycobacterium tuberculosis H37Rv harboring rpoB S522L mutant after 5 days
Summary of the method: (§1)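 Ten-point two-fold DMSO dilutions in 7H9-Tw-OADC, final DMSO 2%, top concentration 200 µM. Incubated 5 days; growth read as OD590. Controls: medium/DMSO background, 100 µM rifampicin, DMSO-only, plus rifampicin dose-response. Gompertz fit of % growth; MIC taken as onset of zero growth. Plate acceptance: OD590 >0.2 in maximum-growth wells and rifampicin MIC within 3-fold of expected.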

[2] = system: Mycobacterium tuberculosis; test: Antitubercular activity against Mycobacterium tuberculosis H37Ra harboring pTYOK in UAIRa broth culture assessed as concentration required to reduce relative luminescence unit to <10% measured after 4 days by autoluminescence assay; conditions: 96 h
[3] = system: Mycobacterium tuberculosis; test: Antitubercular activity against fluoroquinolone resistant Mycobacterium tuberculosis H37Rv harboring gyrB D94N mutant after 5 days; summary of the method: as §1
[4] = system: Mycobacterium tuberculosis; test: Antitubercular activity against isoniazid resistant Mycobacterium tuberculosis ATCC 35822 after 5 days; conditions: ATCC 35822, 120 h; summary of the method: as §1
[5] = system: Mycobacterium tuberculosis; test: Antitubercular activity against isoniazid resistant Mycobacterium tuberculosis H37Rv harboring KAtG Y155 deletion mutant after 5 days; summary of the method: as §1
[6] = system: Mycobacterium tuberculosis; test: Antitubercular activity against rifampicin resistant Mycobacterium tuberculosis ATCC 35828 after 5 days; conditions: ATCC 35828, 120 h; summary of the method: as §1

| SMILES | MIC [1] | MIC [2] | MIC [3] | MIC [4] | MIC [5] | MIC [6] |
| --- | --- | --- | --- | --- | --- | --- |
| CO[C@H]1/C=C/O[C@@]2(C)Oc3c(C)c(O)c4c(O)c(c(/C=N/N5CCN(C)CC5)c(O)c4c3C2=O)NC(=O)/C(C)=C\C=C\[C@H](C)[C@H](O)[C@@H](C)[C@@H](O)[C@@H](C)[C@H](OC(C)=O)[C@@H]1C [RIFAMPIN] | 0.42 mg/L (≈ 0.51 µM) | 0.03 mg/L (≈ 0.0365 µM) | 0.017 mg/L (≈ 0.0207 µM) | 0.007 mg/L (≈ 0.00851 µM) | 0.016 mg/L (≈ 0.0194 µM) | > 41 mg/L |
| CCc1nn2ccc(Cl)cc2c1C(=O)NCC1CCN(CC23CC4CC(CC(C4)C2)C3)CC1 | – | 3 mg/L (≈ 6.4 µM) | – | – | – | – |
| CCc1nn2ccc(Cl)cc2c1C(=O)NC/C=C(\C)CCC=C(C)C | – | 0.3 mg/L (≈ 0.834 µM) | – | – | – | – |
| Cc1ccn2nc(C)c(C(=O)NCc3ccc(N4CCC(Oc5ccc(OC(F)(F)F)cc5)CC4)cc3)c2c1 | – | 0.03 mg/L (≈ 0.0557 µM) | – | – | – | – |
| CCc1nn2ccc(Cl)cc2c1C(=O)NC[C@H]1CN(c2ccc(N3CCOCC3)c(F)c2)C(=O)O1 | – | > 10 mg/L | – | – | – | – |
| CCc1nn2ccc(Cl)cc2c1C(=O)NCc1ccc(-c2ccc(OC(F)(F)F)cc2)nc1 | – | 0.1 mg/L (≈ 0.211 µM) | – | – | – | – |
| C[C@H]1COc2c(N3CCN(C)CC3)c(F)cc3c(=O)c(C(=O)O)cn1c23.C[C@H]1COc2c(N3CCN(C)CC3)c(F)cc3c(=O)c(C(=O)O)cn1c23.O [LEVOFLOXACIN] | 0.37 mg/L | – | 10 mg/L | 0.59 mg/L | 0.44 mg/L | 0.63 mg/L |
| Cc1ccn2nc(C)c(C(=O)NCc3ccc(OC(F)(F)F)cc3)c2c1 | – | 3 mg/L (≈ 8.26 µM) | – | – | – | – |
| NNC(=O)c1ccncc1 [ISONIAZID] | 0.056 mg/L (≈ 0.408 µM) | 0.41 mg/L (≈ 2.99 µM) | 0.088 mg/L (≈ 0.642 µM) | > 27 mg/L | >27 mg/L | 0.11 mg/L (≈ 0.802 µM) |
